Experimental data of several laboratories.
Each line is one published result; the experiments were not run side by side.
Target: Mitogen-activated protein kinase 15 (MAPK15, Homo sapiens, UniProt Q8TD08)
One construct used (Q8TD08 1-544): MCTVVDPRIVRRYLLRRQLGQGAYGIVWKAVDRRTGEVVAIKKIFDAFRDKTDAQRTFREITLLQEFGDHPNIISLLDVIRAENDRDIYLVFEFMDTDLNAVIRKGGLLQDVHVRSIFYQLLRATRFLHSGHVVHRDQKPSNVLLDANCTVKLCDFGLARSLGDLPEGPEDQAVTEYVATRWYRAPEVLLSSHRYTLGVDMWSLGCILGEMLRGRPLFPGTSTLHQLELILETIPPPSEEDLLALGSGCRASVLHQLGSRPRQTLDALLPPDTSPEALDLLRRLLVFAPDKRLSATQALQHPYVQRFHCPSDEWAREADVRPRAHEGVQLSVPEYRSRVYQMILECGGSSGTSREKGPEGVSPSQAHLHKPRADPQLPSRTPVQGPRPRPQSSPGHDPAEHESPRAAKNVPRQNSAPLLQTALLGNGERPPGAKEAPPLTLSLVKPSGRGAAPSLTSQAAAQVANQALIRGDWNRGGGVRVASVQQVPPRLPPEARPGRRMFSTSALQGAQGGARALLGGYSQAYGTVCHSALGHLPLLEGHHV

SMILES	effect on	technique	concentration	remaining binding
CNC(=O)[C@@H]1CC[C@@H](n2c(-c3ccc4cnccc4c3)nc3ccc(C(=O)NCc4cccc(C(N)=O)c4)cc32)C1	binding	competition with immobilised ligand	1 µM	95%
c1cnn2ncc(-c3ccnc(N4CCC45COC5)n3)c2c1	binding	–	1 µM	71%
CN([C@@H]1CCc2c(CC(=O)O)c3ccccc3n2C1)S(=O)(=O)c1ccc(F)cc1	cell-free assay	competition with immobilised ligand	1 µM	100%
O=C(c1ccc(Nc2ncc(Cl)c(-c3cc4ccccc4s3)n2)cc1)N1CCC(N2CCCC2)CC1	binding	competition with immobilised ligand	1 µM	5.4%
N[C@@H]1CCN(c2nccc(-c3cnn4ncccc34)n2)C1	binding	–	1 µM	97%
O=C(NCCCN1CCOCC1)c1ccc(Nc2nccc(-c3cc4ccccc4s3)n2)cc1	binding	competition with immobilised ligand	1 µM	10%
Cc1noc([C@H]2C[C@@H](c3ccc(C(F)(F)F)cc3)CN(C(=O)N3CCS(=O)(=O)C3)C2)n1	cell-free assay	competition with immobilised ligand	1 µM	100%
c1cncc(-c2cccc(Nc3nccc(NC4CCCCC4)n3)c2)c1	binding	competition with immobilised ligand	10 µM	62%
C[C@H]1CCN(c2nccc(-c3cnn4ncccc34)n2)C1	binding	–	1 µM	74%
COc1cnc(Nc2cccc(S(N)(=O)=O)c2)nc1N1CCN(c2ccccc2)C(=O)C1	binding	competition with immobilised ligand	1 µM	100%
CSc1cccnc1N1CCN(Cc2nc3ccccc3[nH]2)CC1	cell-free assay	competition with immobilised ligand	1 µM	82%
O=C(NCC1CCOCC1)c1n[nH]cc1NC(=O)c1c(F)cccc1F	binding	competition with immobilised ligand	1 µM	79%
CC1=C(C#N)C(c2ccc3c(c2)c(NC(=O)c2ccccc2C)nn3C)C(C#N)=C(C)N1	cell-free assay	competition with immobilised ligand	1 µM	89%
CCN1CCN(Cc2ccc(C(=O)Nc3ccc(C)c(Oc4ccc5c(c4)CC(=O)N5)c3)cc2C(F)(F)F)CC1	binding	competition with immobilised ligand	1 µM	100%
CN(c1nccc(-c2cnn3ncccc23)n1)C1CC1	binding	–	1 µM	85%
CO[C@@H](C)c1c(Nc2ccc([C@H](N(C)C(=O)C3CCS(=O)(=O)CC3)C(F)(F)F)cc2)cnc2cc(Cl)nn12	cell-free assay	competition with immobilised ligand	1 µM	87%
CN(CCCC(F)(F)F)c1nccc(-c2cnn3ncccc23)n1	binding	–	1 µM	100%
C[C@H](c1ccc(F)cc1)N(Cc1cccc(C(=O)O)c1)C(=O)c1cnc2ccccc2c1	cell-free assay	competition with immobilised ligand	1 µM	93%
COc1ccnn2ncc(-c3ccnc(N(C)C)n3)c12	binding	–	1 µM	91%
CCS(=O)(=O)c1cc2cc(C[C@](O)(CC(C)(C)c3ccc(F)cc3C(N)=O)C(F)(F)F)[nH]c2cn1	cell-free assay	competition with immobilised ligand	1 µM	100%
CC1CCCN1c1nccc(-c2cnn3ncccc23)n1 (stereo not shown)	binding	–	1 µM	100%
Cc1cnc(Nc2ccc(C(=O)N3CCC(N4CCCC4)CC3)cc2)nc1-c1cc2ccccc2s1	binding	competition with immobilised ligand	1 µM	33%
